Measurements reported in ChEMBL document CHEMBL3425488, “Novel histone deacetylase inhibitors induce growth arrest, apoptosis, and differentiation in sarcoma cancer stem cells” (J Med Chem, 2015).
The source made the active and inactive calls. The rule behind the calls is not given here.

What was measured:
[1] = tested on: MG-63; test: Induction of human MG63 cell differentiation assessed as increase in bone nodule formation at 0.025 to 0.5 uM after 14 days by Alizarin Red S staining-based spectrophotometric analysis relative to control; assay type: functional
Summary of the method: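 MG-63 sarcosphere-derived cells in mineralization medium (10 mM β-glycerophosphate, 10−8 M dexamethasone, ascorbic acid 2-phosphate) with continuous 0.025–0.5 μM exposure for 14 days. Fixed in 3.7% paraformaldehyde, then stained with 2% Alizarin Red S, pH 4.2, for 1 h. Dye eluted with 10% cetylpyridinium chloride and read at 570 nm. OD expressed relative to mineralization-medium control; triplicate.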

[2] = target: T1, Histone deacetylase 11 (Homo sapiens, UniProt Q96DB2); test: Inhibition of recombinant HDAC11 (unknown origin) by homogeneous fluorescence release assay
T1 sequence (Q96DB2 whole entry): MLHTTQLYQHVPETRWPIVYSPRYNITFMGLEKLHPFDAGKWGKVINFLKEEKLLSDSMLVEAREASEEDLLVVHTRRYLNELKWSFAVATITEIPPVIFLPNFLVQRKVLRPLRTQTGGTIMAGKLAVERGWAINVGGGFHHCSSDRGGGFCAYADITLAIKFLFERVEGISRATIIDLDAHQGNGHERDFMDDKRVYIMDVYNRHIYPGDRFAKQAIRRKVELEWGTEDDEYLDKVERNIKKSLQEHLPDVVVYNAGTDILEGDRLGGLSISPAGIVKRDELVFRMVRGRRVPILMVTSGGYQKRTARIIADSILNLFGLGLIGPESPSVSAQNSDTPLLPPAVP

[3] = tested on: RD; test: Antiproliferative activity against human RD cells after 24 to 72 hrs by […] dye exclusion assay; assay type: functional, cell-based
Summary of the method: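 Sarcosphere-derived CSCs, dissociated to single cells, plated at 50000/well in complete IMDM for adhesion. After 24 h, exposed to 0.5, 1 and 2 μM. Viable cells counted by dye exclusion at 24, 48 and 72 h. Growth inhibition is expressed relative to DMSO-treated controls. Three experiments in duplicate.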

[4] = target: Histone deacetylase 3 (Homo sapiens, UniProt O15379); test: Inhibition of recombinant HDAC3 (unknown origin) by homogeneous fluorescence release assay
Chain of Histone deacetylase 3 (O15379 whole entry): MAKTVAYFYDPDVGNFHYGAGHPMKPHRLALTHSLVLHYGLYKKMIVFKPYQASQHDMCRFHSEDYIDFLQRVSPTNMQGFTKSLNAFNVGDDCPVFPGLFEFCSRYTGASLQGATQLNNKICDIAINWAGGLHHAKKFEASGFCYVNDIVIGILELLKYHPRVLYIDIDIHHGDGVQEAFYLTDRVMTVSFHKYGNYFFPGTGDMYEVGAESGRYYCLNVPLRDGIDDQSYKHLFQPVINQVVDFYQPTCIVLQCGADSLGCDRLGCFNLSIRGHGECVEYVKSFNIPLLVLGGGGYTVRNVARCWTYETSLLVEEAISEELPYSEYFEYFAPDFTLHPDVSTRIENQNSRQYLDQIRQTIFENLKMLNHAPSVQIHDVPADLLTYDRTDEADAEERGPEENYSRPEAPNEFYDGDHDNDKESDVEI

[5] = target: Histone deacetylase 1 (Homo sapiens, UniProt Q13547); test: Inhibition of recombinant HDAC1 (unknown origin) by homogeneous fluorescence release assay
Chain of Histone deacetylase 1 (Q13547 whole entry): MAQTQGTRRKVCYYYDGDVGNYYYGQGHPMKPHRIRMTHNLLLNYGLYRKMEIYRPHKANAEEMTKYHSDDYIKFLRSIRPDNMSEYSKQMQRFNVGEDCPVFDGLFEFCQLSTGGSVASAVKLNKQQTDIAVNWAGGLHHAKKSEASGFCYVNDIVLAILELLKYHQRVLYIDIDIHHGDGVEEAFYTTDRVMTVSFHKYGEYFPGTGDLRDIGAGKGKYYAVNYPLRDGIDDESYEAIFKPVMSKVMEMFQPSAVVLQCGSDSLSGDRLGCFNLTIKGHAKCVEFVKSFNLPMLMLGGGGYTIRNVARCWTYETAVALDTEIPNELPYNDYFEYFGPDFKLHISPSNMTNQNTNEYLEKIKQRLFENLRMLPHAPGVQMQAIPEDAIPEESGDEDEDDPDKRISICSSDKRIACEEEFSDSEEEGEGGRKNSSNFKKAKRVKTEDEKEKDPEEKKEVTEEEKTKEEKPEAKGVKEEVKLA

[6] = target: T2, Histone deacetylase 7 (Homo sapiens, UniProt Q8WUI4); test: Inhibition of recombinant HDAC7 (unknown origin) by homogeneous fluorescence release assay
T2 sequence (Q8WUI4 whole entry): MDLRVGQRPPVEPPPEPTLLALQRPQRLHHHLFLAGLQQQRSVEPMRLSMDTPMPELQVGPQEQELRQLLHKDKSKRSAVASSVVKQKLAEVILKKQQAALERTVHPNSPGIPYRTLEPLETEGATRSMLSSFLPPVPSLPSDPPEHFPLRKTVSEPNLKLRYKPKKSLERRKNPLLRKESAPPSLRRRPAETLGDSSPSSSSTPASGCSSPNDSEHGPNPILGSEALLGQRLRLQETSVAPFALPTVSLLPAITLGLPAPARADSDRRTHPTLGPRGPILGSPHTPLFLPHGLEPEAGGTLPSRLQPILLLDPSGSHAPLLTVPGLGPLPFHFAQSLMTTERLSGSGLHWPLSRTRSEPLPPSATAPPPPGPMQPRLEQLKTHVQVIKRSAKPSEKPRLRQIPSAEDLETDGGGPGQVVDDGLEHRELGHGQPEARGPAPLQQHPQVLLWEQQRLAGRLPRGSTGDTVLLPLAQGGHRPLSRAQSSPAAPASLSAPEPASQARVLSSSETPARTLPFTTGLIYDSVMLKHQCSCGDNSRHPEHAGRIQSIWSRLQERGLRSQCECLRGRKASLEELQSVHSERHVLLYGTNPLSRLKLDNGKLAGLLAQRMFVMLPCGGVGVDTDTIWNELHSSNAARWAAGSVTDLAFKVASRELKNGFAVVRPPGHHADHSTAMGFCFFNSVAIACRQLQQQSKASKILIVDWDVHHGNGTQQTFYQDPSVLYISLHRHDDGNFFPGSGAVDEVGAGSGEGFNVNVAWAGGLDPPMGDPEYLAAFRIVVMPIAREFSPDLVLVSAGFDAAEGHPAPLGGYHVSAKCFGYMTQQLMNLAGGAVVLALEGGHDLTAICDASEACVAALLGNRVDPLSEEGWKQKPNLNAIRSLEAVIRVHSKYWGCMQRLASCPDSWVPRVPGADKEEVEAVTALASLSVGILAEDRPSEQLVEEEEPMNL
Summary of the method: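 Isoform enzyme assay run in 10-dose IC50 mode. Compounds were serially diluted 3-fold starting from 50 μM solutions.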

[7] = target: Histone deacetylase (Homo sapiens) (UniProt Q13547+O15379+Q9UBN7+Q92769+Q9UQL6+Q8WUI4+Q9BY41+Q96DB2+P56524+Q9UKV0+Q969S8); settings: MG-63, 0.5 to 2 uM
[8] = tested on: MG-63; test: Induction of human MG63 cell differentiation assessed as increase in bone nodule formation after 14 days by Alizarin Red S staining-based spectrophotometric analysis; assay type: functional
Summary of the method: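 Cells from dissociated MG-63 sarcospheres were grown in α-MEM with 10% FBS until 70% confluent. They were then switched to mineralization medium (10 mM β-glycerophosphate, 10−8 M dexamethasone, […] ascorbic acid 2-phosphate) and exposed continuously to 0.025–0.5 μM compound for 14 days. After fixation, Alizarin Red S staining (pH 4.2) was eluted with 10% cetylpyridinium chloride and read at 570 nm. Values are OD relative to medium-alone control, in triplicate.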

SMILES | Activity [1] | IC50 [2] | Activity [3] | IC50 [4] | IC50 [5] | IC50 [6] | inhibition [7] | Activity [8]
O=C(/C=C/c1ccc(NC(=O)C(Cc2ccccc2)c2ccccc2)cn1)NO (stereo not given) | inactive | 10.2 µM | Dose-dependent effect | 0.08 µM | 1.42 µM | 8.77 µM |  | 
O=C(CCCCSc1nc(-c2ccc(-c3ccccc3)cc2)cc(=O)[nH]1)NO |  |  | Dose-dependent effect |  |  | > 50 µM | Active | Dose-dependent effect
